Sampled rows, rich in hits. Any-hit rate of the full collection: about 4.8%.
WT yeast gro inh: growth inhibition of WT strain, primary screen, mitochondrial fusion inhibitor project, WT and mutant strains, chemical genetic; AID 1362, 2008; mitochondrial fusion phenotypic screen; 190,000 compounds, 2.1% hits; inhibition, % at 10 µM; in the data active means inhibition above about 58%; tested in S. cerevisiae
Efflux pump inh: inhibitors of Candida efflux pumps in yeast, primary screen, S. cerevisiae, Nile Red, multiplex; S. cerevisiae Candida pump triplex; inhibition, % at 10 µM; 330,000 compounds, 0.44% hits;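 active means plate passing quality check with inhibition over a set limit, or well fluorescence over plate mean plus 4 SD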;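 further: Nile Red retained in pooled yeast measured as flow cytometry median fluorescence; higher means more Nile Red kept so more efflux inhibition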
CSC inhib: cancer stem cell viability inhibitors, primary screen, luminescence; inhibition, % at 7.5 µM; cancer stem cell-like cells viability; 300,000 compounds, 1.1% hits; in the data active means inhibition above about 75%; tested in HMLE shEcad cells
Beta apoptosis: inhibitors of cytokine-induced beta cell apoptosis, primary screen, luminescence | INS-1E cytokine-induced death, ATP luminescence, 48 h; percent of positive-control rescue, neutral wells zero | protection from apoptosis, % (concentration not given with the values) | 300,000 compounds, 0.8% hits;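 active means Every replicate reaches about 75%, or at least half do and their mean reaches it too, limit read from the data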;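 further: higher means more ATP so stronger rescue from cytokine killing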
T cruzi repl: inhibitors of intracellular T. cruzi growth, primary screen, luminescence, NIH3T3 host cells; T. cruzi beta-gal in NIH3T3, 90 h; inhibition, % (test concentration not listed); 300,000 compounds, 1.4% hits;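 active means mean inhibition across valid replicates above about 55%, limit read from the data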;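 further: signal also drops with host cell toxicity which is not excluded here; higher percent means less beta-gal luminescence so fewer parasites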
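System: NIH/3T3 fibroblasts plus reporter T. cruzi. Medium: DMEM plus 2% FBS. Probe or stimulus: 5000 reporter trypomastigotes per well. Compound: single 50 nL compound addition per well in DMSO. Incubation: co-culture of at least 90 h after 3 h attachment. Detection: GalScreen β-gal luminescence, detergent lysis, 60 min. Evaluation: parasite load inhibition, %.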
SUMO Mot1 rescue: yeast Mot1-301 growth rescue at high temperature, primary screen, SUMOylation pathway inhibitor project, S. cerevisiae, ATP luminescence, 38.5C. 320,000 compounds, 1% hits. S. cerevisiae Mot1-301 growth rescue; percent above DMSO median, 100 means doubled. growth rescue, % at 18.8 µM;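 active means every valid replicate shows activation above 250% relative to neutral control wells; inactive means the rest, any valid replicate at or below 250%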
Each line names hits and unclear results; the compound was inactive in the other large screens.

O=C(Nc1ccc(Br)cn1)C1CCCN1S(=O)(=O)c1ccccc1 (stereo unspecified)	none
O=C(O)c1ccc(/C=C/c2ccc3cccc(O)c3n2)cc1	none (no result: Efflux pump inh, CSC inhib, Beta apoptosis, SUMO Mot1 rescue)
O=C(CCSc1ccc(Cl)cc1)NC12CC3CC(CC(C3)C1)C2	WT yeast gro inh 83
O=c1[nH]c(NCCCO)nc2c1C1(CCCC1)Cc1ccccc1-2	Beta apoptosis 104
COc1cc2nc(SCc3ccc(C(F)(F)F)cc3)n(Cc3cccs3)c(=N)c2cc1OC	none
COc1ccc(-c2cc(C#N)nc(N3CCNCC3)n2)cc1	T cruzi repl 57.5
CCOCCCNc1nc(C)nc2c1nnn2Cc1c(F)cccc1Cl	none
COc1ccc(C)cc1NS(=O)(=O)c1ccc(NC(=O)CN(c2cc([N+](=O)[O-])ccc2C)S(C)(=O)=O)cc1	CSC inhib 92.7, Beta apoptosis 112.0
CC(C)CN1C(=O)N(c2ccc(Cl)cc2)C(C)(O)CC1(C)C (stereo unspecified)	none (no result: WT yeast gro inh)
COc1cc(OC)cc(C(=O)N2CCC(n3c(C)nc4cc(F)ccc43)CC2)c1	WT yeast gro inh 69
CCCCSc1ccc2nc(-c3ccc(C#N)cc3)cn2c1	none
CCCn1c(=N)c(C(=O)NCc2ccc3c(c2)OCO3)cc2c(=O)n3cccc(C)c3nc21	T cruzi repl 64.4
Cc1cc(N2CCN(C)CC2)ccc1NC(=O)c1cccc(S(=O)(=O)N2CCc3ccccc3C2)c1	T cruzi repl 75.3
O=C(CN1CCN(CC(=O)Nc2cccc(F)c2)CC1)NCC1(N2CCOCC2)CCCCC1	none (no result: WT yeast gro inh, CSC inhib, Beta apoptosis, T cruzi repl, SUMO Mot1 rescue)
C/C(CC(=O)Nc1cc(C)ccn1)=N\NC(=O)c1ccc(C(C)(C)C)cc1	none (no result: WT yeast gro inh)
COC(=O)c1ccccc1NC(=O)c1ccc(F)cc1	none (no result: WT yeast gro inh)
CCN=C1S/C(=C\c2ccc(N3CCOCC3)cc2C)C(=O)N1CC	none (no result: Beta apoptosis)
S=C(Nc1ccc(Nc2ccccc2)cc1)NC1CCCCCC1	WT yeast gro inh 80.5, CSC inhib 78.1, T cruzi repl 54.8
c1ccc(C(c2ccccc2)c2nc(-c3cccnc3)no2)cc1	WT yeast gro inh 86
Cc1ccccc1CC1(CO)CCCN(Cc2nc(-c3cccs3)oc2C)C1 (stereo unspecified)	none
Cc1nnc(NC(=O)C2CC(=O)N(c3ccccc3)C2)s1 (stereo unspecified)	none (no result: WT yeast gro inh)
Cc1ccc2c(c1)N(C(=O)CCC(=O)NC1CCC(C)CC1)CCO2 (stereo unspecified)	none (no result: WT yeast gro inh)
CCN(CC)Cc1c(O)ccc2c1O/C(=C\C=C\c1ccccc1)C2=O	CSC inhib 109, Beta apoptosis 105, T cruzi repl 60 (no result: WT yeast gro inh)
OCCN1CCN(CCOc2cccc(Cl)c2)CC1	T cruzi repl 66.0
CCCCCCc1cc2cc(-c3nnc(-c4cc(OC)c(OC)c(OC)c4)o3)c(=O)oc2cc1O	CSC inhib 77
COc1ccc(C(=O)Nc2ccc(S(=O)(=O)N3CCCC3)cc2)c(OC)c1	T cruzi repl 77
CC(C)(C)n1nnnc1C(c1ccc(C(F)(F)F)cc1)N(Cc1ccc(F)cc1)Cc1ccco1 (stereo unspecified)	Beta apoptosis 107
Cc1cccc2sc(NC(=O)C3c4ccccc4Oc4ccccc43)nc12	CSC inhib 126
C=C(C)C1Cc2c(C)nn(-c3nc(C)cc(C)n3)c2C1 (stereo unspecified)	WT yeast gro inh 64
Cc1ccc(C(c2nnnn2CC2CCCO2)N2CCN(c3cccc(C)c3C)CC2)cc1 (stereo unspecified)	WT yeast gro inh 60
CC(C)[C@]1(c2ccc(Cl)cc2)ON(c2ccccc2C(F)(F)F)C1=O	none (no result: WT yeast gro inh, T cruzi repl)
c1ccc(COc2ccc(OCCn3cncn3)cc2)cc1	SUMO Mot1 rescue 252.2
CC1(C)CCC[C@]2(C)[C@H]3Cc4cc(O)ccc4O[C@]3(C)CC[C@@H]12	CSC inhib 130 (no result: WT yeast gro inh, T cruzi repl)
O=C(c1cccc(Br)c1)N1CCN(c2ccccn2)CC1	none (no result: WT yeast gro inh, T cruzi repl)
Cc1ccc(NC(=O)CN(C)C(=O)COc2ccccc2-c2ccccc2)cc1	none (no result: WT yeast gro inh, T cruzi repl)
